In paper PMC6560633 (Journal of the American Chemical Society, 2018):
Where two headings read alike, the source gives them in different places.

Experiments:
[1] = Kinetic inertness: La^3+ transmetalation challenge of Ba–L complexes, UV-vis; type: physicochemical; conditions: 1000 equiv of La^3+, RT, pH 7.3
[2] = Stability of Ba^2+ complexes in the presence of hydroxyapatite, GFAAS; type: physicochemical; conditions: HAP suspension, pH 7.6 buffer, after 20 h; 1.1 equiv L, 1.0 equiv Ba^2+
[3] = Stability constants of Ca^2+ complexes by pH-potentiometry; type: binding; conditions: I = 0.1 M KCl; for log KʹCa (conditional stability constant): pH 7.4, 25 °C; for pCa: −log [M^2+]free, [M^2+] = 10^−6 M, [L] = 10^−5 M, pH 7.4; for pCa / log KCaL / log KCaHL: 25 °C; for log KCaHL: protonation constant of the Ca^2+ complex
[4] = Stability constants of Sr^2+ complexes by pH-potentiometry; type: binding; conditions: I = 0.1 M KCl; for log KʹSr (conditional stability constant): pH 7.4, 25 °C; for pSr: −log [M^2+]free, [M^2+] = 10^−6 M, [L] = 10^−5 M, pH 7.4
[5] = Stability constants of Ba^2+ complexes by pH-potentiometry; type: binding; conditions: for selectivity for Ba^2+ over Ca^2+ (ratio of pM values) / selectivity for Ba^2+ over Sr^2+ (ratio of pM values) / pBa / major species present in solution of Ba^2+ and ligand: pH 7.4; for log KʹBa (conditional stability constant): pH 7.4, 25 °C; for log KʹBa (conditional stability constant) / pBa / log KBaL / major species present in solution of Ba^2+ and ligand / log KBaH2L / log KBaHL: I = 0.1 M KCl; for pBa: −log [M^2+]free, [M^2+] = 10^−6 M, [L] = 10^−5 M; for pBa / log KBaL / major species present in solution of Ba^2+ and ligand / log KBaH2L / log KBaHL: 25 °C; for major species present in solution of Ba^2+ and ligand: [Ba^2+]tot = [L]tot = 1.0 mM; for log KBaH2L / log KBaHL: protonation constant of the Ba^2+ complex
[6] = Dissolution of BaSO4 suspension by ligand, GFAAS
In short: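 BaSO4 was formed in pH 8 NaHCO3 from Ba(NO3)2 (4.53 mM) and excess Na2SO4 (13.48 mM), then ligand (5 mM) was added at RT. Dissolved barium was measured by GFAAS after 10, 20 and 30 min. A second series used pH 11 […] buffer and was sampled at 5 and 30 min. Results are reported as percent of BaSO4 dissolved.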

[7] = I = 0.1 M KCl, cited from earlier work
[8] = cited from earlier work; for log KCaHL: protonation constant of the Ca^2+ complex
[9] = cited from earlier work; for log KSrHL: protonation constant of the Sr^2+ complex
[10] = cited from earlier work
[11] = Dissolution of crude barite ore in columns, ligand efficiency by GFAAS; conditions: barite 3 g, soak 1 h
[12] = Ligand protonation constants by pH-potentiometric titration; type: physicochemical; conditions: for log Ka1 / log Ka2 / log Ka3 / log Ka4: 25 °C, I = 0.1 M KCl; for existence of fully deprotonated ligand in solution: speciation
In short: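 Protonation constants came from pH-potentiometric titration at 25 °C in 0.1 M KCl. The fraction of each protonated or deprotonated ligand species in solution was calculated from the fitted constants using species distribution diagrams. Overall ligand basicity was taken as the sum of the log Ka values.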

[13] = pH 8 NaHCO3, RT, ligand 5 mM, 30 min
[14] = protonation constant of the Sr^2+ complex, 25 °C
[15] = I = 0.1 M KNO3, bracketed value

Compound | log KʹCa (conditional stability constant) [3] | pCa [3] | log KʹSr (conditional stability constant) [4] | pSr ([4]; 25 °C) | selectivity for Ba^2+ over Ca^2+ (ratio of pM values) [5] [fold] | selectivity for Ba^2+ over Sr^2+ (ratio of pM values) [5] [fold] | log KʹBa (conditional stability constant) [5] | pBa [5] | BaSO4 dissolved [6, 13] | overall basicity (sum of log Ka values) [12] | log Ka1 [12] | log Ka2 [12] | log Ka3 [12] | log Ka4 [12] | log KCaL [3] | log KSrL ([4]; 25 °C) | log KSrHL [4, 14] | log KBaL [5] | major species present in solution of Ba^2+ and ligand [5] | log KBaH2L [5] | further results
O=C([O-])c1cccc(CN2CCOCCOCCN(Cc3cccc(C(=O)[O-])n3)CCOCCOCC2)n1.[Ba+2] [Ba–macropa] |  |  |  |  |  |  |  |  |  |  |  |  |  |  |  |  |  |  |  |  | half-life (t½) of substitution of Ba^2+ with La^3+ [1]: 5.45 ± 0.20 min; Ba^2+ retained in the liquid phase (intact complex) [2]: 82%
O=C(O)CN1CCN(CC(=O)O)CCN(CC(=O)O)CCN(CC(=O)O)CC1 [DOTA, reference compound] | 10.34 | 11.29 | 8.35 | 9.30 | < 1 | < 1 | 5.72 | 6.76 | 40% |  |  |  |  |  |  |  |  |  |  |  | BaSO4 dissolved ([6]; pH 11 NaCO3 buffer, 30 min): 75%; log Ka1 [7]: 11.14; log Ka2 [7]: 9.69; log Ka3 [7]: 4.85; log Ka4 [7]: 3.95; log KCaHL ([8]; I = 0.1 M KCl): 3.60; log KSrHL ([9]; I = 0.1 M KCl): 4.52; log KBaL ([10]; I = 0.1 M KCl): 11.75
O=C(O)CN(CCN(CC(=O)O)CC(=O)O)CCN(CC(=O)O)CC(=O)O [DTPA, reference compound] | 7.63 | 8.59 | 5.53 | 6.61 | < 1 | < 1 | 4.63 | 6.15 | 40% |  |  |  |  |  |  |  |  |  |  |  | BaSO4 dissolved ([6]; pH 11 NaCO3 buffer, 5 min): nearly all; ligand efficiency (percent of ligand saturated with Ba^2+) ([11]; pH 8, ~48 mM ligand): 2%; ligand efficiency (percent of ligand saturated with Ba^2+) ([11]; pH 11, ~48 mM ligand): 17%; log Ka1 [7]: 10.34; log Ka2 [7]: 8.59; log Ka3 [7]: 4.25; log Ka4 [7]: 2.71; log Ka5 [7]: 2.18; log KCaL ([8]; I = 0.1 M KCl): 11.77; log KCaHL [8]: 6.10; log KSrL [9]: 9.68; log KSrHL [9]: 5.4; log KBaL [10]: 8.78; log KBaHL ([10]; protonation constant of the Ba^2+ complex): 5.34
O=C(O)c1cccc(CN2CCOCCOCCN(Cc3cccc(C(=O)O)n3)CCOCCOCC2)n1 [macropa] | 5.42 | 6.54 | 9.07 | 10.02 | 1.79 | 1.17 | 10.74 | 11.69 | complete dissolution | 19.99 | 7.41 | 6.899 | 3.23(1) | 2.45(5) | 5.79(1) | 9.442(4) | 3.35(8) | 11.11(4) | ML species | 2.49(7) | log Ka1 ([12]; listed as macropa^2−): 7.41(1); log Ka2 ([12]; listed as macropa^2−): 6.899(3); fraction of ligand fully deprotonated (L^2–) ([12]; pH 7.4): 43%; Ba^2+ bound by ligand ([5]; pH 4.0): 90%; Ba^2+ complexed by ligand ([5]; pH 5.1): 99%; log KBaHL [5]: 3.76(2); BaSO4 dissolved ([6]; pH 8 NaHCO3, RT, ligand 5 mM, 10 min): 78%; BaSO4 dissolved ([6]; pH 11 NaCO3 buffer, 5 min): > 95%; ligand efficiency (percent of ligand saturated with Ba^2+) ([11]; pH 8, ~48 mM ligand): 40%; ligand efficiency (percent of ligand saturated with Ba^2+) ([11]; pH 11, ~48 mM ligand): 40%; log Ka1 ([7]; parenthetic value): 7.41; log Ka2 ([7]; parenthetic value): 6.85; log Ka3 ([7]; parenthetic value): 3.32; log Ka4 ([7]; parenthetic value): 2.36; log Ka5 ([7]; parenthetic value): (1.69); log KCaL [8, 15]: 5.25; log KSrL [9, 15]: 9.57
O=C(O)c1cccc(CN2CCOCCOCCN(Cc3ccc4cccc(O)c4n3)CCOCCOCC2)n1 [macropaquin] | 3.94 | 6.04 | 7.54 | 8.50 |  |  | 10.05 | 11.01 | 95% | 27.69 | 10.33 | 7.15 | 6.97 | 3.24(4) | 5.90(4) | 9.19(5) | 8.92(2) | 10.87(2) | MHL species | 3.28(2) | log Ka1 ([12]; listed as macropaquin^2−): 10.33(4); log Ka2 ([12]; listed as macropaquin^2−): 7.15(3); log Ka3 ([12]; listed as macropaquin^2−): 6.97(2); fraction of ligand as monoprotonated species HL^– ([12]; pH 7.4): 56%; existence of fully deprotonated ligand in solution [12]: do not exist in solution below pH 8; log KCaHL [3]: 8.59(2); log KBaHL [5]: 9.76(2)
O=S(=O)(O)c1ccc(O)c2nc(CN3CCOCCOCCN(Cc4ccc5c(S(=O)(=O)O)ccc(O)c5n4)CCOCCOCC3)ccc12 [macroquin–SO3] | 3.19 | 6.01 | 5.64 | 6.70 |  |  | 8.76 | 9.72 |  | 32.14 | 9.34 | 9.43 | 6.75 | 6.62 | 6.04(8) | 8.62(2) | 8.34(4) | 10.44(6) | MH2L species | 7.80(2) | log Ka1 ([12]; listed as macroquin–SO3^4−): 9.34(4); log Ka2 ([12]; listed as macroquin–SO3^4−): 9.43(1); log Ka3 ([12]; listed as macroquin–SO3^4−): 6.75(4); log Ka4 ([12]; listed as macroquin–SO3^4−): 6.62(4); fraction of ligand as H2L^2– ([12]; pH 7.4): 78%; existence of fully deprotonated ligand in solution [12]: do not exist in solution below pH 8; log KCaHL [3]: 8.60(4); log KSrH2L [4, 14]: 6.920(3); log KBaHL [5]: 9.24(7)
